In ChEMBL document CHEMBL1641559, “Facile synthesis and biological evaluation of 3,3-diphenylpropanoyl piperazines as T-type calcium channel blockers” (Bioorg Med Chem Lett, 2011):

biological target: T1, Voltage-dependent T-type calcium channel subunit alpha-1G (Homo sapiens, UniProt O43497); assay: Inhibition of T-type alpha1G calcium channel expressed in HEK293 cells assessed as Kcl-induced depolarization at 10 uM; assay type: cell-based
How it was run: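 HEK293 cells stably expressing alpha1G plus Kir2.1, grown in DMEM/10% FBS with penicillin, streptomycin, geneticin and puromycin at 37 °C, 5% CO2; seeded 4 × 10^4 cells/well, used next day. Loaded 60 min at room temperature with 5 µM fluo3/AM and 0.001% Pluronic F-127 in Hepes buffer (pH 7.4). Channels activated by 70 mM KCl with 10 mM CaCl2; rise in intracellular Ca2+ read by FDSS6000 fluorescence.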

T1 sequence (O43497 whole entry): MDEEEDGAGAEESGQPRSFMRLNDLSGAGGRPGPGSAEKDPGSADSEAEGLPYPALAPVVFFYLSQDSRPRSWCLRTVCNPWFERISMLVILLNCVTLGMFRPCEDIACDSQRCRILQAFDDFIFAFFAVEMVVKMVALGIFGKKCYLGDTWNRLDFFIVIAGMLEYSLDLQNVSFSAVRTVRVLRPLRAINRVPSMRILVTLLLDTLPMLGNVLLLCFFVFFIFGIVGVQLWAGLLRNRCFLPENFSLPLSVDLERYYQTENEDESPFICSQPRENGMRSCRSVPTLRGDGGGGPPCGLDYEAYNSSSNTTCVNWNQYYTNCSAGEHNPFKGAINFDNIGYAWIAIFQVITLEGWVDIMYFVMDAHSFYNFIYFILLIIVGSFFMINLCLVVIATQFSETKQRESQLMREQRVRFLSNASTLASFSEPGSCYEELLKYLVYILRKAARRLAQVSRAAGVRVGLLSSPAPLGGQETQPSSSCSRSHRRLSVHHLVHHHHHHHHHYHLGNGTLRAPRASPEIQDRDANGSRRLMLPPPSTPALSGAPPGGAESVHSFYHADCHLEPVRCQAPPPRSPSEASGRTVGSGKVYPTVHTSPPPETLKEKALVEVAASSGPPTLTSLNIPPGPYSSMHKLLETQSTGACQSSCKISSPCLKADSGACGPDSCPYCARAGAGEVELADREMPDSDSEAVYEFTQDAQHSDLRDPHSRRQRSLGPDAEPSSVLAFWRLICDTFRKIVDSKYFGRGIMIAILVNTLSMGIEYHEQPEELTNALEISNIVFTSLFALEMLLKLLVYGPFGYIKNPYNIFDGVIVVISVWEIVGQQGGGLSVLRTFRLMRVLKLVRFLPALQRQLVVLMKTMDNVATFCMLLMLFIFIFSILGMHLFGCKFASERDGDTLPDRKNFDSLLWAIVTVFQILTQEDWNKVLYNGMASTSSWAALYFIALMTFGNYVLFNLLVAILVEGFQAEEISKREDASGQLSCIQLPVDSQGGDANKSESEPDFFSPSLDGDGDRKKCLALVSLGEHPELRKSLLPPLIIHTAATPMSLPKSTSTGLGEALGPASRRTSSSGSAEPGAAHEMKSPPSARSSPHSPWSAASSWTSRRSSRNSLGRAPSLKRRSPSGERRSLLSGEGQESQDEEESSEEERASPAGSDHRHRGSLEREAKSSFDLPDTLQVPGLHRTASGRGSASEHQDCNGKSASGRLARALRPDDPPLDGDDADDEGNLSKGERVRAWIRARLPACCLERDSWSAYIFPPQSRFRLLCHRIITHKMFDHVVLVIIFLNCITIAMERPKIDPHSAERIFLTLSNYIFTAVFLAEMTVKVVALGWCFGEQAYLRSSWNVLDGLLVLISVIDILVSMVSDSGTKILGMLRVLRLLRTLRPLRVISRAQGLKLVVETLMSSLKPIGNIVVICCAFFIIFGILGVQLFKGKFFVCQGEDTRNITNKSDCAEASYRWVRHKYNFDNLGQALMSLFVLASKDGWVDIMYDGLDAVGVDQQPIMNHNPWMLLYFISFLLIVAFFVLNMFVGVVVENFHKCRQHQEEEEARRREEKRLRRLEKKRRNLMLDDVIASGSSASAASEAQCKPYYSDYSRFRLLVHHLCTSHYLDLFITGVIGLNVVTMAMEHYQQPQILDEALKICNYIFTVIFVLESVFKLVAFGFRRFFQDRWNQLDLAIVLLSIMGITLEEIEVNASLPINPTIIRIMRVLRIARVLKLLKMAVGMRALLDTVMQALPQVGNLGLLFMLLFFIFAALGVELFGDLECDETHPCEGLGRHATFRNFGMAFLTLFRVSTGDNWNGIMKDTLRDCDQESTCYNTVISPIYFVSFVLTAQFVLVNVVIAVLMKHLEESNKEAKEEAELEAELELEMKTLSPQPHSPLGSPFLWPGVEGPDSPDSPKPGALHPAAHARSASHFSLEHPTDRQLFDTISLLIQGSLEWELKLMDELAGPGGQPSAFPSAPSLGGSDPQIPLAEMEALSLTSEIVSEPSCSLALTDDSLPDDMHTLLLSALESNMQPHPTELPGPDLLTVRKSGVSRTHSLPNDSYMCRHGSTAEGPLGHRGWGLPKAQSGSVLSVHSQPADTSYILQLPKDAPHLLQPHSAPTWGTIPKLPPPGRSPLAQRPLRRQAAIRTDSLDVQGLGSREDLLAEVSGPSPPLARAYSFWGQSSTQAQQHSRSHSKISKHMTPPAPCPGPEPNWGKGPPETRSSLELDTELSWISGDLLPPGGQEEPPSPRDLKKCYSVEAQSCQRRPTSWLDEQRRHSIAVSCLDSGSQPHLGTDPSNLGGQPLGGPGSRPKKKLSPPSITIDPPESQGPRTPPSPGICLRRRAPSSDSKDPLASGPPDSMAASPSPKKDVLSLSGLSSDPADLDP

In order of falling inhibition:
1. COc1ccc(C(CC(=O)N2CCN(Cc3nc4ccc(C)cc4o3)CC2)c2ccccc2)cc1 (centres undefined)  63.5%
2. COC(=O)c1coc(CN2CCN(C(=O)CC(c3ccccc3)c3ccc(C(F)(F)F)cc3)CC2)n1 (centres undefined)  60.4%
3. COC(=O)c1coc(CN2CCN(C(=O)CC(c3ccc(C(F)(F)F)cc3)c3cccc(F)c3)CC2)n1 (centres undefined)  57.6%
4. O=C(CC(c1ccc(C(F)(F)F)cc1)c1cccc(F)c1)N1CCN(Cc2nc(C(=O)N3CCOCC3)co2)CC1 (centres undefined)  53.4%
5. COc1ccc(C(CC(=O)N2CCN(Cc3nc4ccc(C)cc4o3)CC2)c2cccc(F)c2)cc1 (centres undefined)  52%
6. COC(=O)c1coc(CN2CCN(C(=O)CC(c3ccc(F)cc3)c3ccc(C(F)(F)F)cc3)CC2)n1 (centres undefined)  51.8%
7. O=C(CC(c1ccc(Cl)cc1)c1cccc(F)c1)N1CCN(Cc2nc(C(=O)N3CCOCC3)co2)CC1 (centres undefined)  48.6%
8. COC(=O)c1coc(CN2CCN(C(=O)CC(c3ccc(F)cc3)c3ccc(Cl)cc3)CC2)n1 (centres undefined)  45.1%
9. Cc1ccc2nc(CN3CCN(C(=O)CC(c4ccc(F)cc4)c4cccc(F)c4)CC3)oc2c1 (centres undefined)  44.9%
10. O=C(CC(c1ccc(Br)cc1)c1cccc(F)c1)N1CCN(Cc2nc(C(=O)N3CCOCC3)co2)CC1 (centres undefined)  44.6%
11. COC(=O)c1coc(CN2CCN(C(=O)CC(c3ccc(F)cc3)c3cccc(F)c3)CC2)n1 (centres undefined)  44.5%
12. COC(=O)c1coc(CN2CCN(C(=O)CC(c3ccccc3)c3ccc(Br)cc3)CC2)n1 (centres undefined)  42.8%
13. Cc1ccc2nc(CN3CCN(C(=O)CC(c4ccccc4)c4ccc(F)cc4)CC3)oc2c1 (centres undefined)  42.7%
14. COC(=O)c1coc(CN2CCN(C(=O)CC(c3ccc(F)cc3)c3ccc(Br)cc3)CC2)n1 (centres undefined)  42.1%
15. O=C(CC(c1ccc(F)cc1)c1cccc(F)c1)N1CCN(Cc2nc(C(=O)N3CCOCC3)co2)CC1 (centres undefined)  36.9%
16. COC(=O)c1coc(CN2CCN(C(=O)CC(c3ccc(Br)cc3)c3cccc(F)c3)CC2)n1 (centres undefined)  36.6%
17. COC(=O)c1coc(CN2CCN(C(=O)CC(c3ccccc3)c3ccc(Cl)cc3)CC2)n1 (centres undefined)  35%
18. COC(=O)c1coc(CN2CCN(C(=O)CC(c3ccc(F)cc3)c3ccc(F)cc3)CC2)n1  33.5%
19. Cc1ccc2nc(CN3CCN(C(=O)CC(c4ccc(Cl)cc4)c4cccc(F)c4)CC3)oc2c1 (centres undefined)  32.2%
20. Cc1ccc2nc(CN3CCN(C(=O)CC(c4ccc(F)cc4)c4ccc(F)cc4)CC3)oc2c1  30.9%
21. COC(=O)c1coc(CN2CCN(C(=O)CC(c3ccccc3)c3ccc(F)cc3)CC2)n1 (centres undefined)  27.7%
22. Cc1ccc2nc(CN3CCN(C(=O)CC(c4ccc(C(F)(F)F)cc4)c4cccc(F)c4)CC3)oc2c1 (centres undefined)  26.4%
23. Cc1ccc2nc(CN3CCN(C(=O)CC(c4ccccc4)c4ccc(Cl)cc4)CC3)oc2c1 (centres undefined)  25.9%
24. COC(=O)c1coc(CN2CCN(C(=O)CC(c3ccc(OC)cc3)c3cccc(F)c3)CC2)n1 (centres undefined)  25.5%
25. COC(=O)c1coc(CN2CCN(C(=O)CC(c3ccc(Cl)cc3)c3cccc(F)c3)CC2)n1 (centres undefined)  24.5%
26. COC(=O)c1coc(CN2CCN(C(=O)CC(c3ccc(F)cc3)c3ccc(OC)cc3)CC2)n1 (centres undefined)  24.5%
27. COc1ccc(C(CC(=O)N2CCN(Cc3nc4ccc(C)cc4o3)CC2)c2ccc(F)cc2)cc1 (centres undefined)  23.3%
28. COC(=O)c1coc(CN2CCN(C(=O)CC(c3ccccc3)c3ccc(OC)cc3)CC2)n1 (centres undefined)  22.8%
29. Cc1ccc2nc(CN3CCN(C(=O)CC(c4ccccc4)c4ccc(C(F)(F)F)cc4)CC3)oc2c1 (centres undefined)  22.4%
30. O=C(CC(c1ccc(Br)cc1)c1cccc(F)c1)N1CCN(Cc2nc(CO)co2)CC1 (centres undefined)  21.3%
31. COc1ccc(C(CC(=O)N2CCN(Cc3nc(C(=O)N4CCOCC4)co3)CC2)c2cccc(F)c2)cc1 (centres undefined)  19.7%
32. O=C(CC(c1ccc(C(F)(F)F)cc1)c1cccc(F)c1)N1CCN(Cc2nc(CO)co2)CC1 (centres undefined)  19.2%
33. O=C(CC(c1ccc(Cl)cc1)c1cccc(F)c1)N1CCN(Cc2nc(CO)co2)CC1 (centres undefined)  19.2%
34. Cc1ccc2nc(CN3CCN(C(=O)CC(c4ccc(Br)cc4)c4cccc(F)c4)CC3)oc2c1 (centres undefined)  18%
35. Cc1ccc2nc(CN3CCN(C(=O)CC(c4ccc(F)cc4)c4ccc(Cl)cc4)CC3)oc2c1 (centres undefined)  15.5%
36. O=C(CC(c1ccc(F)cc1)c1cccc(F)c1)N1CCN(Cc2nc(CO)co2)CC1 (centres undefined)  13.7%
37. Cc1ccc2nc(CN3CCN(C(=O)CC(c4ccccc4)c4ccc(Br)cc4)CC3)oc2c1 (centres undefined)  13.6%
38. Cc1ccc2nc(CN3CCN(C(=O)CC(c4ccc(F)cc4)c4ccc(Br)cc4)CC3)oc2c1 (centres undefined)  11.2%
39. Cc1ccc2nc(CN3CCN(C(=O)CC(c4ccc(F)cc4)c4ccc(C(F)(F)F)cc4)CC3)oc2c1 (centres undefined)  9.84%
40. COc1ccc(C(CC(=O)N2CCN(Cc3nc(C(=O)O)co3)CC2)c2ccc(F)cc2)cc1 (centres undefined)  7.68%
41. O=C(O)c1coc(CN2CCN(C(=O)CC(c3ccc(F)cc3)c3ccc(Br)cc3)CC2)n1 (centres undefined)  5.42%
42. COc1ccc(C(CC(=O)N2CCN(Cc3nc(CO)co3)CC2)c2cccc(F)c2)cc1 (centres undefined)  4.9%
43. O=C(O)c1coc(CN2CCN(C(=O)CC(c3ccc(F)cc3)c3ccc(F)cc3)CC2)n1  3.84%
44. O=C(O)c1coc(CN2CCN(C(=O)CC(c3ccc(F)cc3)c3ccc(Cl)cc3)CC2)n1 (centres undefined)  3.62%
45. O=C(O)c1coc(CN2CCN(C(=O)CC(c3ccc(F)cc3)c3ccc(C(F)(F)F)cc3)CC2)n1 (centres undefined)  3.62%

biological target: T1, Voltage-dependent T-type calcium channel subunit alpha-1G; assay: Inhibition of T-type alpha1G calcium channel
How it was run: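 HEK293 cells stably expressing α1G and Kir2.1 were seeded at 4 × 10⁴ cells/well and used the next day. They were loaded with 5 µM fluo3/AM and 0.001% Pluronic F-127 for 60 min at room temperature in Hepes buffer (pH 7.4). Channels were activated by 70 mM KCl depolarization in buffer containing 10 mM CaCl₂, and the rise in intracellular Ca²⁺ was read by fluorescence (FDSS6000).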

For `O=c1[nH]c2ccccc2n1C1CCN(CCCC(c2ccc(F)cc2)c2ccc(F)cc2)CC1` [PIMOZIDE], the Kd was 40 nM.

biological target: Voltage-gated inwardly rectifying potassium channel KCNH2 (Homo sapiens, UniProt Q12809); assay: Inhibition of human hERG
Sequence (Q12809 whole entry): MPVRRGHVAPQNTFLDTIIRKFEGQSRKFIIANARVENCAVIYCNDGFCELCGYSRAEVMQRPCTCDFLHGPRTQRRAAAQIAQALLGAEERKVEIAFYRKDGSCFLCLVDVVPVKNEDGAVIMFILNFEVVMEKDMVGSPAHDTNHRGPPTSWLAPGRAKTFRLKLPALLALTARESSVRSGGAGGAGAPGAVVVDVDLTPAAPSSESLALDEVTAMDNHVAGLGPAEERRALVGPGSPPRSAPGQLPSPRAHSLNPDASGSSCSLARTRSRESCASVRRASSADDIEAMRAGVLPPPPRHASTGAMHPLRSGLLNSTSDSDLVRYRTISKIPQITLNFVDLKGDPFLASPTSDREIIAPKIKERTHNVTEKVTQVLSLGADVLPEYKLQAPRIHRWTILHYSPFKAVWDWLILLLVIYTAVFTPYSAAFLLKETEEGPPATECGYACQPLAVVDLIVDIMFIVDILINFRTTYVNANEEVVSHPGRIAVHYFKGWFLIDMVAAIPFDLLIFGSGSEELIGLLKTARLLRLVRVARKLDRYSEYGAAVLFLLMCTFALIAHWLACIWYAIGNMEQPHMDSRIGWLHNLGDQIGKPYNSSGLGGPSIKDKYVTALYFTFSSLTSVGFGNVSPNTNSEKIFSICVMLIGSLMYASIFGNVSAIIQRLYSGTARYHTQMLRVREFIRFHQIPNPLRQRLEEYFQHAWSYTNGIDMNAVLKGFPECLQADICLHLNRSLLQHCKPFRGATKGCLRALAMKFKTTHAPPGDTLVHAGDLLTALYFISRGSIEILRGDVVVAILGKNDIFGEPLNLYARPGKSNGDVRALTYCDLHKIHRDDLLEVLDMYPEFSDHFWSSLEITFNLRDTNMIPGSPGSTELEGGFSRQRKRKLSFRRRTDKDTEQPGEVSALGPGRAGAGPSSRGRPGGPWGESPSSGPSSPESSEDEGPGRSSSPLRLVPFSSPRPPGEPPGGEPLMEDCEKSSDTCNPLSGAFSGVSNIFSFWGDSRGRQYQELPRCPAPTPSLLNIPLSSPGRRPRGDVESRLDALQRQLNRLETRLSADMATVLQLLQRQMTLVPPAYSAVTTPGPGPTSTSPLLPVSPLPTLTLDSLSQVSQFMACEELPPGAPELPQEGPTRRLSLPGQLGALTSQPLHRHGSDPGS

For `COC(=O)c1coc(CN2CCN(C(=O)CC(c3ccc(F)cc3)c3ccc(Br)cc3)CC2)n1` (centres undefined), the IC50 was 2230 nM.

biological target: T1, Voltage-dependent T-type calcium channel subunit alpha-1G; assay: Inhibition of T-type alpha1G calcium channel expressed in HEK293 cells by whole-cell patch-clamp method

In order of falling IC50:
1. COC(=O)c1coc(CN2CCN(C(=O)CC(c3ccccc3)c3ccc(Br)cc3)CC2)n1 (centres undefined)  21100 nM
2. COC(=O)c1coc(CN2CCN(C(=O)CC(c3ccccc3)c3ccc(C(F)(F)F)cc3)CC2)n1 (centres undefined)  17000 nM
3. COC(=O)c1coc(CN2CCN(C(=O)CC(c3ccc(F)cc3)c3ccc(Cl)cc3)CC2)n1 (centres undefined)  8800 nM
4. COc1ccc(C(CC(=O)N2CCN(Cc3nc4ccc(C)cc4o3)CC2)c2ccccc2)cc1 (centres undefined)  2480 nM
5. COC(=O)c1coc(CN2CCN(C(=O)CC(c3ccc(F)cc3)c3ccc(C(F)(F)F)cc3)CC2)n1 (centres undefined)  1730 nM
6. Cc1ccc2nc(CN3CCN(C(=O)CC(c4ccccc4)c4ccc(F)cc4)CC3)oc2c1 (centres undefined)  1290 nM
7. COC(=O)c1coc(CN2CCN(C(=O)CC(c3ccc(F)cc3)c3ccc(Br)cc3)CC2)n1 (centres undefined)  830 nM
